The subject of assay [1] is TAAp-specific CD8+ T cells, A2/DR1 mice. Format: in vivo, mouse. Particulars: for TAAp-specific IFN-γ response after OMP immunization: ex vivo restimulation with TAAp; for TAAp-specific response, OMP versus TAAp immunization: figure 2F. The method in brief: (§1)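 HLA-A2/DR1 transgenic mice primed day 0, boosted day 14, s.c., with class I peptide (5, 30 or 95 nmol) plus UCP2 helper (30–100 µg) in Montanide ISA 51 VG (50:50). Spleens taken day 21 post-prime, or day 30 in the tumour study; RBCs lysed. 2×10^5 splenocytes/well restimulated ~20 h with 10 µM peptide at 37°C. PMA/ionomycin and EZH2-B2 controls. Media background subtracted; IFN-γ spots per 10^6 T cells.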

For another assay, the system named is OMP-loaded T2 cells. The experiment in a line: Cytotoxicity of sorted TAAp-specific T cells on OMP-loaded T2 cells. The class given is cell-based, human. Particulars: 24 h, EZH2-loaded T2 as control. The method in brief: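 Patient PBMCs stimulated 12 days in vitro with the three-peptide OMP pool. TAAp-tetramer+ CD8+ T cells sorted, then expanded on anti-CD3/CD28 activator with IL-2 (50 U/mL), IL-7, IL-15 and IL-21. CellTrace Violet-labelled T2 cells co-cultured with these T cells, peptide (OMP or EZH2 control) and β2-microglobulin at 37°C for 24 h in 50% RPMI/50% X-vivo 15. Media-only control. CD8 and near-IR live/dead stains; duplicates.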

The subject of another assay is patient CD8+ T cells. The experiment in a line: Intracellular cytokine staining. The class given is cell-based, human. Particulars: for Cytokine levels after restimulation (ICS): post-IVS with OMPs. The essentials:
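Patient PBMCs expanded 12 days in vitro with the three-peptide bacterial pool (1 µg/mL each, added day 1) in IMDM/10% human serum/β-ME. IL-2 (2 ng/mL) added on day 3 and again on days 5, 7 and 9. Cells then restimulated with the indicated peptides. Intracellular IFN-γ, TNF, IL-2, CD154 and CD107a reported as % positive T cells.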

The test system of assay [2] is antigen-specific CD8+ T cells in patient PBMCs. In words: Tetramer staining of patient PBMCs after 12 days IVS with OMPs. Format: cell-based, human. Particulars: patients, EO2401. The essentials:
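Thawed patient PBMCs (2.5–3.5×10^6/well) rested 24 h, then given the OMP pool (1 µg/mL each) on day 1. IL-2 (2 ng/mL) added from day 3, with splits and feeds; harvested day 12. Stained 30 min at RT with separate OMP and TAAp tetramer mixes (2.5 µg/mL each), or matched pairs for cross-reactivity. Then CD4/CD8/CD14/CD19 and Zombie Aqua, 20 min 4°C. ≥600,000 cells acquired; % of live CD8+.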

The test system of assay [3] is OMP-/TAAp-specific CD8+ T cells in HD PBMCs. Format: cell-based, human. Particulars: HLA-A2+ HD PBMCs after IVS with OMPs; average unless stated. The method in brief:
(§2)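 HLA-A*02:01 donor PBMCs pulsed 24 h with OMPs (10 µM), CD137-enriched, expanded 8 days on anti-CD3/CD28 with IL-2/7/15/21. Restimulated every 10 days with mitomycin C-treated T2 cells loaded with peptide and β2-microglobulin. Antigen-specific frequency measured by CD8 plus pMHC tetramer staining. Per-donor cross-reactivity (%) computed from the TAA-specific and OMP-specific CD8+ percentages.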

In assay [4] the test system is OMP-specific CD8+ T cells in HD PBMCs. The experiment in a line: Prevalence of OMP-specific CD8+ T cells in healthy donors. Format: cell-based, human. The essentials: as §2
Assay [5] concerns splenocytes pulsed with OMPs. In words: In vivo cytotoxicity in humanized HLA-A2 mice, OMP-pulsed splenocytes. Also noted: species or system mouse. Particulars: online supplemental figure 2. The method in brief: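 Immunised A2/DR1 mice challenged i.v. 6 days post-boost; naïve mice received the same cells. Splenocytes from unimmunised syngeneic donors were pulsed with individual peptides (bright dye) and mixed 1:1 with unpulsed cells (dim dye). Read out 20 h later by flow cytometry. Specific lysis (%) = (% targets in naïve − % in immunised)/% in naïve × 100.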

Assay [6] relates to antigen-specific CD8+ T cells in patient PBMCs. In words: Tetramer staining of patient PBMCs ex vivo. Format: cell-based, human.
Assay [7] relates to OMP-specific CD8+ T cells, A2/DR1 mice. The experiment in a line: IFN-γ ELISpot of splenocytes from immunized A2/DR1 mice, restimulation with OMP. The class given is in vivo, mouse. Particulars: ELISpot day 30. The essentials: as §1
Assay [8] relates to human CD20 on SARC-A2-hCD20-GFP cells. In words: hCD20 expression of tumor cells at day 30. The class given is in vivo, mouse. Particulars: OMP72-immunized mice still bearing tumors, day 30, n=4.
The test system of assay [9] is SARC-A2-hCD20-GFP sarcoma cells. In words: Tumor protection model, SARC-A2-hCD20-GFP sarcoma in A2/DR1 mice. Format: in vivo, mouse. Particulars: OMP72 prime-boost, 0.5×10^6 SARC-A2-hCD20-GFP cells s.c., n=8 mice. The essentials:
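A2/DR1 mice given the prime-boost regimen (days 0 and 14). On day 21 post-prime, 0.5×10^6 SARC-A2-hCD20-GFP or SARC-A2-GFP sarcoma cells in PBS injected s.c. in the right flank; naïve mice as controls. Tumours measured by caliper twice weekly over 30 days (mm2). Endpoint at ≥300 mm2; n=8 per group.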

Entries after “also recorded” stand apart in the source; their conditions may differ.

For the sequence FLPFGFILPV [OMP16], in assay [1], the “TAAp-specific IFN-γ response after OMP immunization” value (“TAAp-specific IFN-γ response” for short) is reported as < 2,000 SFU and the “TAAp-specific response, OMP versus TAAp immunization” value is “superior immunogenicity”. In the assay on OMP-loaded T2 cells, the “Killing of OMP-loaded T2 cells by corresponding TAAp-tetramer+ T cells” value (shortened to “Killing of OMP-loaded T2 cells”) is reported as “specifically killed”. Further, the “Cytokine levels after restimulation (ICS)” value (“Cytokine levels” below) in the assay on patient CD8+ T cells is recorded as “stronger cytokine levels”. The “OMP-specific T cells also recognizing the matched TAAp” value in [2] stood at 1%.
As for ALNPELLAL [OMP12], the “Cross-reactivity OMP/TAAp in healthy donor CD8+ T cells” value (shortened to “Cross-reactivity OMP/TAAp”) in assay [3] was “above 66%”. For the same sequence, in [1], the “TAAp-specific response, OMP versus TAAp immunization” value is “superior immunogenicity”.
Take YIFEHPETA [OMP64]: the “Prevalence of OMP-specific CD8+ T cells in HLA-A2+ PBMC samples” value in assay [4] is recorded as 67%. Besides, in assay [3], the “Cross-reactivity OMP/TAAp” value was “below 33%”. Also, the “Individual OMP-specific CTL activity” value in assay [5] is given as “lower”. For the same sequence, the “TAAp-specific IFN-γ response” value in assay [1] is < 2,000 SFU.
For the sequence LMFGAPALV [OMP66], in assay [1], the “TAAp-specific IFN-γ response” value is given as > 5,000 SFU and the “TAAp-specific response, OMP versus TAAp immunization” value was “superior immunogenicity”.
Consider SLPDRILTV [OMP11], for which the “Cross-reactivity OMP/TAAp” value in assay [3] is recorded as “below 33%”.
For the sequence LMDLSTTEV [OMP18], in assay [3], the “Cross-reactivity OMP/TAAp” value is listed as “below 33%”. In assay [1], the “TAAp-specific IFN-γ response” value is given as < 2,000 SFU. For the same sequence, the “Killing of OMP-loaded T2 cells” value in the assay on OMP-loaded T2 cells was “specifically killed”. Also, the “Cytokine levels” value in the assay on patient CD8+ T cells is “stronger cytokine levels”. In addition, the “OMP-specific T cells also recognizing the matched TAAp” value in assay [2] is reported as “around 20%”.
Regarding FLYDVRTYL [OMP10], in [3], the “Cross-reactivity OMP/TAAp” value is “below 33%”.
Turning to FMLGEFLKL [OMP17], the “Cross-reactivity OMP/TAAp” value in [3] is recorded as “above 66%”. Besides, in assay [1], the “TAAp-specific IFN-γ response” value was > 5,000 SFU and the “TAAp-specific response, OMP versus TAAp immunization” value was “superior immunogenicity”. In addition, the “Killing of OMP-loaded T2 cells” value in the assay on OMP-loaded T2 cells was “specifically killed”. In the assay on patient CD8+ T cells (Patient #1, weeks 88 and 100), the “Simultaneous cytokine production on restimulation (polyfunctionality)” value was “IFN-γ, TNF-α and CD107a simultaneously”. The “Cytokine levels” value in the assay on patient CD8+ T cells is reported as “stronger cytokine levels”. Also, the “BIRC5-specific CD8+ T cells of total circulating CD8+ T cells” value in assay [6] (Patient #1) is given as “more than 20%”. Further, the “Tetramer+ T cells of total circulating CD8+ T cells, week 44” value in assay [6] (Patient #1, ex vivo, week 44) was 3.27%. The “Tetramer+ T cells of total circulating CD8+ T cells, week 88” value in [6] (Patient #1, ex vivo, week 88) is on record as 17.4%. Also, in assay [6] (Patient #1, ex vivo, week 100, listed as EO2317), the “Tetramer+ T cells of total circulating CD8+ T cells, week 100” value came out at 32%. The “OMP-specific T cells also recognizing the matched TAAp” value in [2] is 80%.
Turning to “LLFGAPALL [BAFF-R77-85, reference compound]”, the “TAAp-specific response, OMP versus TAAp immunization” value in assay [1] is given as “weaker when mice were immunized with TAAps than with their mimic OMPs”.
As for AMNSLSLYI [OMP72], in assay [7], the “OMP72-specific IFN-γ-producing cells in responsive versus non-responsive mice” value is given as “comparable levels”. The “Individual OMP-specific CTL activity” value in [5] is given as “negligible”. Further, the “Tumor cells with loss of CD20 surface expression in non-controlled tumors” value in assay [8] is 99%. In addition, the “Tumor protection after immunization” value in [9] was “half of the A2/DR1 mice; also recorded: could induce protection against CD20-expressing tumor cells”.
Consider FLAFVPLQL [OMP65], for which, in assay [1], the “TAAp-specific IFN-γ response” value is > 5,000 SFU and the “TAAp-specific response, OMP versus TAAp immunization” value is “superior immunogenicity”.

These data come from publication PMC11842988 (Journal for Immunotherapy of Cancer, 2025).
